The values that follow come from ChEMBL document CHEMBL4610095, “chiro-Inositol Derivatives from Chisocheton paniculatus Showing Inhibition of Nitric Oxide Production” (J Nat Prod, 2020).

Each structure is given as a SMILES string. pIC50: −log10 of the molar value. Where only a bound is given, the exact number is not on record here.

In one series the test system is RAW264.7. In words: Antiinflammatory activity in mouse RAW264.7 cells assessed as reduction in LPS-induced NO production incubated for 24 hrs by Griess reagent based assay. The format is functional, cell-based. Conditions: RAW264.7, 24 h. In outline: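 RAW 264.7 cells seeded at 2×10^5 cells/well and held 24 h at 37 °C, 5% CO2. Cells treated with or without compounds at various concentrations plus LPS (1 μg/mL) for 24 h. Nitrite in cell-free supernatant read by Griess reaction (sulfanilamide/phosphoric acid, N-1-naphthylethylenediamine) at 540 nm against a NaNO2 standard curve. L-NMMA served as positive control. IC50 reported.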

A short description of series [1]: Cytotoxicity against mouse RAW264.7 cells assessed as cell viability at 100 ug/ml by MTT assay. The format is cell-based. Conditions: read-out: Activity. The essentials:
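Compounds tested at 100 μg/mL on RAW 264.7 cells seeded at 2×10^5 cells/well. Cells were co-stimulated with LPS (1 μg/mL) for 24 h at 37 °C. Viability of the remaining cells after supernatant removal was measured by MTT colorimetric assay.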
A general note: Tetrazolium assays rely on reduction of a dye to a coloured formazan, in cell work by metabolically active cells.

The term pIC50 denotes the negative decadic logarithm of the IC50, by convention in mol/L. On to `C/C=C(\C)C(=O)O[C@@H]1[C@H](O)[C@@H](OC(=O)C(C)CC)[C@@H](O)[C@H](OC(=O)/C(=C/C)CO)[C@H]1OC(=O)/C(=C/C)CO` (some centres not stated), for which, in the series on RAW264.7, the negative-log IC50 (pIC50) is 4.69. Further, the viability at 100 ug/ml in series [1] is over 85%.
The corresponding values for `C/C=C(\C)C(=O)O[C@@H]1[C@H](O)[C@@H](OC(=O)C(C)CC)[C@@H](OC(=O)/C(=C/C)CO)[C@H](O)[C@H]1OC(=O)/C(=C/C)CO` (some centres not stated) are 5.15 and over 85%.
For the molecule `C/C=C(\CO)C(=O)O[C@H]1[C@H](OC(=O)C(C)CC)[C@H](O)[C@@H](OC(=O)C(C)CC)[C@@H](O)[C@@H]1OC(=O)/C(=C/C)CO` (some centres not stated), the pIC50 with RAW264.7 was 4.20. In addition, the viability at 100 ug/ml in series [1] is over 85%.
`C/C=C(\CO)C(=O)O[C@@H]1[C@@H](O)[C@H](OC(=O)/C(=C/C)CO)[C@H](OC(=O)C(C)CC)[C@@H](O)[C@H]1OC(=O)C(C)CC` (some centres not stated): the pIC50 with RAW264.7 was 4.02. In addition, the viability at 100 ug/ml in series [1] is over 85%.
For `C/C=C(\C)C(=O)O[C@@H]1[C@@H](O)[C@@H](OC(=O)C(C)CC)[C@H](OC(=O)/C(=C/C)CO)[C@@H](OC(=O)/C(=C/C)CO)[C@@H]1O` (some centres not stated), the pIC50 with RAW264.7 was 3.91. Besides, the viability at 100 ug/ml in series [1] was over 85%.
In the case of `C/C=C(\C)C(=O)O[C@@H]1[C@H](O)[C@@H](O)[C@@H](OC(=O)/C(C)=C/C)[C@H](OC(=O)/C(=C/C)CO)[C@H]1OC(=O)/C(=C/C)CO`, the negative-log IC50 (pIC50) with RAW264.7 is 4.25. In series [1], the viability at 100 ug/ml is over 85%.
